Assay results as given in ChEMBL document CHEMBL1135879 (J Med Chem, 2002).

Experiments:
[1] = molecular target: T1, Amine oxidase [flavin-containing] B (Bos taurus, UniProt P56560); test: Inhibition of bovine brain mitochondrial Monoamine oxidase B (MAO-B) compared to toloxatone
T1 sequence (P56560 whole entry): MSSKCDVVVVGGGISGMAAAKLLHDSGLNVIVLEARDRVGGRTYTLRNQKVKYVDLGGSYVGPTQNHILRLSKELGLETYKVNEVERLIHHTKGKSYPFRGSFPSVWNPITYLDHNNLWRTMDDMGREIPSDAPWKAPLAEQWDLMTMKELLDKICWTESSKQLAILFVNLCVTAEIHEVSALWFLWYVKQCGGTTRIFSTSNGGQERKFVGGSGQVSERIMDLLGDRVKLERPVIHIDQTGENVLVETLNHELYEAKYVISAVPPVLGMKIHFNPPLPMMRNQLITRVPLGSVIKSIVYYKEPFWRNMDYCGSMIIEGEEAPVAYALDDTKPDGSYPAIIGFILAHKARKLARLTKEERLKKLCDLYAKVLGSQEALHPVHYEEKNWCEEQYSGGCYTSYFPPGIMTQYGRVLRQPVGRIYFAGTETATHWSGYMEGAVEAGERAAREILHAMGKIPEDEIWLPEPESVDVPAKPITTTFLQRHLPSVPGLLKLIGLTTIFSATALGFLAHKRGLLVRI
Method in brief: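 Bovine brain mitochondrial fractions were isolated by the Basford method. To leave MAO-B activity, fractions were preincubated 30 min at 38 °C with 1 μM clorgyline. Inhibitors in DMSO were preincubated 30 min before kynuramine was added, then incubated 30 min more. Fluorimetric read-out was used and Ki values determined.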

[2] = molecular target: T2, Amine oxidase [flavin-containing] A (Bos taurus, UniProt P21398); test: Inhibition of bovine brain mitochondrial Monoamine oxidase A (MAO-A) compared to toloxatone
T2 sequence (P21398 whole entry): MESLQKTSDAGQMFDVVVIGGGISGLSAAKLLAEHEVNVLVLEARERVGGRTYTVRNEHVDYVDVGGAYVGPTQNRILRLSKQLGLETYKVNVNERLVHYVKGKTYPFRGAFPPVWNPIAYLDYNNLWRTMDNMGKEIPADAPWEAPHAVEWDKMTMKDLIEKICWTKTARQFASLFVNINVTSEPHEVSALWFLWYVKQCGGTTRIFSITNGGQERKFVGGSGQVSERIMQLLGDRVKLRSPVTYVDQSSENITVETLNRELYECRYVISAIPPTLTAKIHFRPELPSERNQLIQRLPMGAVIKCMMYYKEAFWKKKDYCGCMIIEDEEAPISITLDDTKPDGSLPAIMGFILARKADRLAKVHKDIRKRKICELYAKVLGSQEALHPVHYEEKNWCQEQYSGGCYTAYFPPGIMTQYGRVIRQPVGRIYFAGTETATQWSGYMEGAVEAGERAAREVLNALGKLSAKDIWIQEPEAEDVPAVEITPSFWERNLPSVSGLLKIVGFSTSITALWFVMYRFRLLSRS
Method in brief: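 Bovine brain mitochondria were isolated by the Basford method. To isolate MAO-A, fractions were preincubated 30 min at 38 °C with 1 μM L-deprenyl. Inhibitors in DMSO were preincubated 30 min, then kynuramine substrate was added, with 30 min further incubation. Product was read fluorimetrically and Ki values derived.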

Row | SMILES | Ki [1] | Ki [2]
1 | O=C1O[C@H](CO)CN1n1cccc1 | 2 µM | 1200 nM
2 | NC[C@H]1CN(n2cccc2)C(=O)O1 | 4.4 µM | 53000 nM
3 | [N-]=[N+]=NC[C@@H]1CN(n2cccc2)C(=O)O1 | 24 µM | 2500 nM
4 | COC[C@H]1CN(n2cccc2)C(=O)O1 | 50 µM | 4.9 nM
5 | O=C1O[C@@H](CO)CN1n1cccc1.O=C1O[C@H](CO)CN1n1cccc1 | 2 µM | 270 nM
6 | O=C1O[C@@H](CO)CN1n1cccc1 | 9 µM | 90 nM
7 | NC[C@@H]1CN(n2cccc2)C(=O)O1 | 34 µM | 1200 nM
8 | CN(C)C[C@H]1CN(n2cccc2)C(=O)O1 | 140 µM | 40000 nM
9 | COC[C@@H]1CN(n2cccc2)C(=O)O1 | 23 µM | 1000 nM
10 | COC[C@@H]1CN(c2ccc(OCC[C@H](O)C(F)(F)F)cc2)C(=O)O1 [(R/R)BEFLOXATONE] | 0.22 µM | 2.5 nM
11 | [N-]=[N+]=NC[C@H]1CN(n2cccc2)C(=O)O1 | 200 µM | 200 nM
